Results reported in ChEMBL document CHEMBL1142454, “Synthesis and evaluation of novel 4-amino-4,6-androstadiene-3,17-dione: an analog of formestane” (2008).

Assays:
Format in all cases: functional
Set-up in all cases: scale not given: the % may be the effect or the level left
[1] = system: OVCAR-3; test: Antitumor activity against human OVCAR-3 cells assessed as reduction of cell growth at 10 uM after 48 hrs by SRB assay
Outline: (§1)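 NCI 60-cell-line primary screen, single dose 10^-5 M (final). Cells grown in RPMI 1640 with 5% FBS and 2 mM L-glutamine, seeded at 5000–40,000 cells/well and preincubated 24 h at 37 °C, 5% CO2. Compound is dissolved in DMSO, diluted in medium with gentamicin, and exposed 48 h. Cells are fixed with 10% TCA (final) and stained with 0.4% SRB; absorbance is read at 515 nm. Readout is growth percentage.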

[2] = system: M14; test: Antitumor activity against human M14 cells assessed as reduction of cell growth at 10 uM after 48 hrs by SRB assay; outline: as §1
[3] = Antitumor activity against human HCT 116 cells assessed as reduction of cell growth at 10 uM after 48 hrs by SRB assay; outline: as §1
[4] = system: Malme-3M; test: Antitumor activity against human MALME-3M cells assessed as reduction of cell growth at 10 uM after 48 hrs by SRB assay; outline: as §1
[5] = system: EKVX; test: Antitumor activity against human EKVX cells assessed as reduction of cell growth at 10 uM after 48 hrs by SRB assay; outline: as §1
[6] = system: NCI-H460; test: Antitumor activity against human NCI-H460 cells assessed as reduction of cell growth at 10 uM after 48 hrs by SRB assay; outline: as §1
[7] = system: A549; test: Antitumor activity against human A549/ATCC cells assessed as reduction of cell growth at 10 uM after 48 hrs by SRB assay; outline: as §1
[8] = system: UACC-62; test: Antitumor activity against human UACC-62 cells assessed as reduction of cell growth at 10 uM after 48 hrs by SRB assay
Outline: (§2)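 NCI-60 one-dose primary screen at 10^-5 M final. Cells grown in RPMI 1640 with 5% FBS and 2 mM L-glutamine, plated at 5000–40,000 cells/well and preincubated 24 h at 37 °C, 5% CO2. Drug stocks in DMSO, diluted in medium with gentamicin. Exposure 48 h, then fixed in situ with TCA (10% final) for 60 min at 4 °C. Stained with 0.4% SRB in 1% acetic acid, bound dye solubilized in 10 mM trizma base, absorbance read at 515 nm. Reported as mean growth percent; negative values indicate cell kill.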

[9] = system: CAKI-1; test: Antitumor activity against human Caki-1 cells assessed as reduction of cell growth at 10 uM after 48 hrs by SRB assay; outline: as §1
[10] = system: SK-MEL-2; test: Antitumor activity against human SK-MEL-2 cells assessed as reduction of cell growth at 10 uM after 48 hrs by SRB assay; outline: as §1
[11] = system: DU-145; test: Antitumor activity against human DU145 cells assessed as reduction of cell growth at 10 uM after 48 hrs by SRB assay; outline: as §1
[12] = system: RPMI-8226; test: Antitumor activity against human RPMI 8226 cells assessed as reduction of cell growth at 10 uM after 48 hrs by SRB assay; outline: as §1
[13] = system: NCI-H322M; test: Antitumor activity against human NCI-H322M cells assessed as reduction of cell growth at 10 uM after 48 hrs by SRB assay; outline: as §1
[14] = system: NCI-H522; test: Antitumor activity against human NCI-H522 cells assessed as reduction of cell growth at 10 uM after 48 hrs by SRB assay; outline: as §1
[15] = system: SF-295; test: Antitumor activity against human SF-295 cells assessed as reduction of cell growth at 10 uM after 48 hrs by SRB assay; outline: as §1
[16] = system: UO-31; test: Antitumor activity against human UO-31 cells assessed as reduction of cell growth at 10 uM after 48 hrs by SRB assay; outline: as §2
[17] = system: TK-10; test: Antitumor activity against human TK-10 cells assessed as reduction of cell growth at 10 uM after 48 hrs by SRB assay; outline: as §2
[18] = system: A498; test: Antitumor activity against human A-498 cells assessed as reduction of cell growth at 10 uM after 48 hrs by SRB assay; outline: as §1
[19] = system: COLO 205; test: Antitumor activity against human COLO205 cells assessed as reduction of cell growth at 10 uM after 48 hrs by SRB assay; outline: as §1
[20] = system: MDA-MB-435; test: Antitumor activity against human MDA-MB-435 cells assessed as reduction of cell growth at 10 uM after 48 hrs by SRB assay; outline: as §1
[21] = system: MOLT-4; test: Antitumor activity against human MOLT-4 cells assessed as reduction of cell growth at 10 uM after 48 hrs by SRB assay; outline: as §1
[22] = system: SR; test: Antitumor activity against human SR cells assessed as reduction of cell growth at 10 uM after 48 hrs by SRB assay; outline: as §2

With `C[C@]12CCC(=O)C(N)=C1C=C[C@@H]1[C@@H]2CC[C@]2(C)C(=O)CC[C@@H]12.Cl` the Activity [1] was 64.57%, the Activity [2] was 79.51% and the Activity [3] was 6.15%. It also gave an Activity [4] of 70.81%, an Activity [5] of 97.99% and an Activity [6] of 83.77%. For the same compound, the Activity [7] was 103.34%, the Activity [8] was 81.02% and the Activity [9] was 84.08%. The Activity [10] was 74.41%, the Activity [11] was 62.36% and the Activity [12] was -18.11%. For the same compound, the Activity [13] was 88.38%, the Activity [14] was 76.59% and the Activity [15] was 105.1%. For the same compound, the Activity [16] was 64.59%, the Activity [17] was 85.59% and the Activity [18] was 99.19%. The Activity [19] was 121.26%, the Activity [20] was 112.52% and the Activity [21] was 57.2%.
`C[C@]12CC[C@H]3[C@@H](CCC4=CC(=O)CC[C@@]43CF)[C@@H]1CCC2=O` showed an Activity [1] of 119.07%, an Activity [2] of 102.8% and an Activity [3] of 110.19%. For the same compound, the Activity [4] was 94.17%, the Activity [5] was 94.85% and the Activity [6] was 108.88%. The Activity [7] was 99.26%, the Activity [8] was 114.6% and the Activity [9] was 111%. For the same compound, the Activity [10] was 97.19%, the Activity [11] was 116.2% and the Activity [13] was 101.55%. It also gave an Activity [14] of 87.35%, an Activity [15] of 106.3% and an Activity [16] of 87.76%. It also gave an Activity [17] of 114.8%, an Activity [18] of 111.1% and an Activity [19] of 134.97%. For the same compound, the Activity [20] was 100.91%, the Activity [21] was 106.1% and the Activity [22] was 118.7%.
In the case of `C[C@]12CCC(=O)C(Oc3ccccc3)=C1CC[C@@H]1[C@@H]2CC[C@]2(C)C(=O)CC[C@@H]12`, the Activity [1] is reported as 121.39%, the Activity [2] is reported as 102.62% and the Activity [3] is reported as 99.87%. For the same compound, the Activity [4] was 120.52%, the Activity [5] was 104.06% and the Activity [6] was 77.42%. For the same compound, the Activity [7] was 100.25%, the Activity [8] was 87.46% and the Activity [9] was 112.48%. For the same compound, the Activity [10] was 82.37%, the Activity [11] was 107.32% and the Activity [12] was 87.07%. The Activity [13] was 106.72%, the Activity [14] was 87.31% and the Activity [15] was 124.31%. The Activity [16] was 76.98%, the Activity [17] was 122.99% and the Activity [18] was 103%. For the same compound, the Activity [19] was 115.44%, the Activity [20] was 113.61% and the Activity [21] was 105.63%. The Activity [22] was 66.91%.
For `CCOC1=C2CC[C@@H]3[C@H](CC[C@]4(C)C(=O)CC[C@@H]34)[C@@]2(C)CCC1=O`, the Activity [1] was 128.63%, the Activity [2] was 103.8% and the Activity [3] was 103.2%. For the same compound, the Activity [4] was 87.47%, the Activity [5] was 111.14% and the Activity [6] was 83.36%. For the same compound, the Activity [7] was 97.79%, the Activity [8] was 90.78% and the Activity [9] was 115.2%. It also gave an Activity [10] of 94.48%, an Activity [11] of 123.2% and an Activity [13] of 95.97%. The Activity [14] was 91%, the Activity [15] was 114% and the Activity [16] was 85.82%. For the same compound, the Activity [17] was 100.6%, the Activity [18] was 105.6% and the Activity [19] was 132.65%. It also gave an Activity [20] of 104.79%, an Activity [21] of 98.59% and an Activity [22] of 104.9%.
